From ChEMBL document CHEMBL1153367, “Synthesis and evaluation of lysine derived sulfamides as histone deacetylase inhibitors” (Bioorg Med Chem Lett, 2009)

What was measured:
[1] = target: T1, Protein deacetylase HDAC6 (Homo sapiens, UniProt Q9UBN7); assay: Inhibition of human recombinant His-tagged HDAC6 expressed in baculovirus
T1 sequence (Q9UBN7 whole entry): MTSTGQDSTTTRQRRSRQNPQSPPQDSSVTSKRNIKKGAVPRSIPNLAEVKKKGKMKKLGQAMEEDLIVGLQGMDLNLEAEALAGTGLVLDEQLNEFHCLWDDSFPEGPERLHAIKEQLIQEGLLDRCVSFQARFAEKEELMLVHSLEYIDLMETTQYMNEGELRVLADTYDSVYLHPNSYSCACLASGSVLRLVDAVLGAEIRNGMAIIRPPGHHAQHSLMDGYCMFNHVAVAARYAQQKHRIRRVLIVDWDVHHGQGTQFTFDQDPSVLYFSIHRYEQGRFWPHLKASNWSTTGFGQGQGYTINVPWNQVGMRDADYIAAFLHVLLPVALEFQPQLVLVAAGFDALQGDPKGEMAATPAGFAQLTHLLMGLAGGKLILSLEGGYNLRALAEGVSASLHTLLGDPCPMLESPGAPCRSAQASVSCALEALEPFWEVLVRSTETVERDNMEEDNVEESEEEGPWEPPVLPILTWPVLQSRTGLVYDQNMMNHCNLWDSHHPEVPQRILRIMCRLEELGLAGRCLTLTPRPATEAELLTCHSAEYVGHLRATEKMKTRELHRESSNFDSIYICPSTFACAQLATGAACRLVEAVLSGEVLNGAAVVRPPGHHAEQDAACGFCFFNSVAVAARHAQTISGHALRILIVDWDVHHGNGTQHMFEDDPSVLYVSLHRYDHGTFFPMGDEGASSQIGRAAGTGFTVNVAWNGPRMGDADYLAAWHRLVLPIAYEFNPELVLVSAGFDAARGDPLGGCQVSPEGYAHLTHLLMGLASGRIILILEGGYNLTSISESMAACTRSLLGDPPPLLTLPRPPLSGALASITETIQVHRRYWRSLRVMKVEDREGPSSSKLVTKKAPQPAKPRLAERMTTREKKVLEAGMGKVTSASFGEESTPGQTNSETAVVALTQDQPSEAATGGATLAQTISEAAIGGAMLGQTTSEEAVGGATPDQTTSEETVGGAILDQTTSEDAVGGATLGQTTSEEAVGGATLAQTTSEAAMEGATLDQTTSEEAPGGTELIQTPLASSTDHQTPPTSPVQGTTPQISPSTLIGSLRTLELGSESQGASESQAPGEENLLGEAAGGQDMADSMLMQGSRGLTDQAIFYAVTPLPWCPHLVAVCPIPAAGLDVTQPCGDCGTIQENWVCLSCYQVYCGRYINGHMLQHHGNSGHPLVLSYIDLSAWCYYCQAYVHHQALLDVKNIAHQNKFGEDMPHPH
How it was run: (§1)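 Enzyme preincubated with inhibitor 10 min at ambient temperature in 25 mM Hepes pH 8.0, 137 mM NaCl, 1 mM MgCl₂, 2.7 mM KCl. Coumarin-labeled acetyl-lysine substrate then added, incubated at 37 °C. Quenched with trypsin (1 mg/mL final) and TSA (1 μM final). Fluorescence read; IC50 from dose–response curves. Values are means of at least two experiments.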

Histone deacetylase [2] = assay: Inhibition of HDAC in HEK293T cells by whole cell assay; format: cell-based, Homo sapiens; conditions: hek-293t
How it was run: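 Cultured 293T cells exposed to inhibitors for 16 h, then given the membrane-permeable substrate Boc-Ac-Lys-AMC for 90 min at 37 °C. Quenched with trypsin (1 mg/mL final) and TSA, then lysed in 1% NP-40. Fluorescence read at Ex 360/Em 470 nm; IC50 reported. Values are means of at least two experiments.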

Histone deacetylase 1 = Histone deacetylase 1 (Homo sapiens, UniProt Q13547); assay: Inhibition of human recombinant FLAG-tagged HDAC1 expressed in baculovirus; how it was run: as §1
[3] = Bioavailability in dog; format: ADME, organism-based, Canis lupus familiaris; conditions: in vivo
[4] = Clearance in iv dosed rat; format: ADME, organism-based; conditions: in vivo
[5] = Clearance in dog; format: ADME, organism-based, Canis lupus familiaris; conditions: in vivo
[6] = Oral bioavailability in rat; format: ADME, organism-based; conditions: in vivo
[7] = Volume of distribution at steady state in rat; format: ADME, organism-based; conditions: in vivo, read-out: Vdss
Plasma [8] = assay: Metabolic stability in rat plasma; format: ADME, cell-free
[9] = Half life in dog; format: ADME, organism-based, Canis lupus familiaris; conditions: in vivo
Plasma [10] = assay: Metabolic stability in human plasma; format: ADME, cell-free
[11] = Half life in rat; format: ADME, organism-based; conditions: in vivo
Histone deacetylase [12] = assay: Inhibition of HDAC in T24 cells assessed as histone H3 acetylation; conditions: Homo sapiens
[13] = Metabolic stability in rat plasma assessed as compound remaining after 1 hr; format: ADME, cell-free; conditions: read-out: Activity
How it was run: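 Compound kept in rat plasma at 37 °C for 1 h; percentage of intact compound remaining was measured.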

Histone deacetylase [14] = assay: Inhibition of HDAC in T24 cells assessed as alpha-tubulin acetylation; conditions: Homo sapiens
Homo sapiens = organism: Homo sapiens; assay: Selectivity for ratio of IC50 for human recombinant HDAC1 to IC50 for human recombinant HDAC6
How it was run: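 HDAC1 and HDAC6 were each preincubated with compound for 10 min at ambient temperature in 25 mM Hepes pH 8.0, 137 mM NaCl, 1 mM MgCl2, 2.7 mM KCl. A coumarin-labeled acetyl-lysine substrate was then added at 37 °C. Reactions were quenched with trypsin (1 mg/mL final) plus TSA, and fluorescence was read. IC50s came from dose-response curves, as means of at least two experiments. The ratio is HDAC1 IC50 over HDAC6 IC50.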

Histone deacetylase 1, sequence (Q13547 whole entry): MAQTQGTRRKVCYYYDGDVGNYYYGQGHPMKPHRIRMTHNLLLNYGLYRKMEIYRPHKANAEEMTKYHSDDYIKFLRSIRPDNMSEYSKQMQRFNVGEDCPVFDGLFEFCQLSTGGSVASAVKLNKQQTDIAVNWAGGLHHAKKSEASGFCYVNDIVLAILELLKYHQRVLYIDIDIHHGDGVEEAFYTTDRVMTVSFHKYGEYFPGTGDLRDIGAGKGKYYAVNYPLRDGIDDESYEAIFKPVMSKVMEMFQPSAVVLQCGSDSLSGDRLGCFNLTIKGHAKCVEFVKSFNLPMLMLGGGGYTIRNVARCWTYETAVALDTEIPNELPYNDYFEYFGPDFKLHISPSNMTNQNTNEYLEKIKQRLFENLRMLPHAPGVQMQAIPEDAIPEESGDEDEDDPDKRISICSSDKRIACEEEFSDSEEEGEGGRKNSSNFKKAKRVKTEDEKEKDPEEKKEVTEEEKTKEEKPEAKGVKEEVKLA

| Structure (SMILES) | IC50 [1] [nM] | IC50 (Histone deacetylase [2]) [nM] | IC50 (Histone deacetylase 1) [nM] | other results |
| --- | --- | --- | --- | --- |
| NS(=O)(=O)NCCCC[C@H](NC(=O)OCc1ccccc1)C(=O)Nc1nc(-c2ccccc2)c(-c2ccccc2)s1 | 450 | 7200 | 850 |  |
| NS(=O)(=O)NCCCC[C@H](NC(=O)Nc1ccccc1)C(=O)Nc1nc(-c2ccccc2)cs1 | 560 | > 50000 | 2300 |  |
| NS(=O)(=O)NCCCC[C@H](NC(=O)OCc1ccccc1)c1nc2cc(-c3cccs3)ccc2[nH]1 | 480 | 620 | 200 | bioavailability [3]: 6%; clearance [4]: 6.83 mL/min/kg; clearance [5]: 8.5 mL/min/kg; bioavailability [6]: 0.5%; Vd [7]: 0.03 L/kg; Stability (Plasma [8]): Stable; half-life [9]: 5.7 h; Stability (Plasma [10]): Stable; half-life [11]: 1.2 h |
| CC(C)(C)c1csc(NC(=O)[C@H](CCCCNS(N)(=O)=O)NC(=O)OCc2ccccc2)n1 | 840 | 9100 | 3600 |  |
| N[C@@H](CCCCNS(N)(=O)=O)C(=O)Nc1nc(-c2ccccc2)cs1 | 1100 | > 50000 | > 10000 |  |
| NS(=O)(=O)NCCCC[C@H](NC(=O)OCc1ccccc1)C(=O)Nc1nc(-c2ccccc2)cs1 |  | 2300 |  | EC50 (Histone deacetylase [12]): 700 nM; clearance [4]: 41.7 mL/min/kg; bioavailability [6]: 4.9%; Vd [7]: 0.02 L/kg; remaining at 1 h [13]: 3%; half-life [11]: 0.025 h; EC50 (Histone deacetylase [14]): 600 nM |
| NS(=O)(=O)NCCCC[C@H](NC(=O)OCc1ccccc1)c1nc(-c2ccccc2)cs1 | 1200 | 12000 | 4900 |  |
| NS(=O)(=O)NCCCC[C@H](NC(=O)OCc1ccccc1)c1nnc(-c2ccccc2)o1 | 1800 | 9900 | 3200 |  |
| CC(C)c1ccc(-c2csc(NC(=O)[C@H](CCCCNS(N)(=O)=O)NC(=O)OCc3ccccc3)n2)cc1 | 1400 | 3200 | 520 |  |
| NS(=O)(=O)NCCCC[C@H](NC(=O)OCc1ccccc1)C(=O)Nc1nccs1 | 4100 | > 50000 | > 10000 |  |
| NS(=O)(=O)NCCCC[C@H](NC(=O)OCc1ccc(Cl)cc1)C(=O)Nc1nc(-c2ccccc2)cs1 | 530 | 6800 | 570 |  |
| COc1cccc(-c2csc(NC(=O)[C@H](CCCCNS(N)(=O)=O)NC(=O)OCc3ccccc3)n2)c1 | 420 | 3200 | 460 |  |
| NS(=O)(=O)NCCCC[C@H](NS(=O)(=O)Cc1ccccc1)C(=O)Nc1nc(-c2ccccc2)cs1 | 520 | 38000 | 1400 |  |
| NS(=O)(=O)NCCCC[C@H](NC(=O)OCc1cccnc1)C(=O)Nc1nc(-c2ccccc2)cs1 | 600 | 18000 | 1500 |  |
| CN(C)CCOc1ccc(-c2nc([C@H](CCCCNS(N)(=O)=O)NC(=O)OCc3ccccc3)cs2)cc1 | 890 | 180 | 390 | clearance [4]: 38.3 mL/min/kg; bioavailability [6]: 0.5%; Vd [7]: 0.78 L/kg; half-life [11]: 1.6 h |
| CCOC(=O)c1csc(NC(=O)[C@H](CCCCNS(N)(=O)=O)NC(=O)OCc2ccccc2)n1 | 580 | > 50000 | > 10000 |  |
| NS(=O)(=O)NCCCC[C@H](NC(=O)OCc1ccccc1)c1nc(-c2ccc(F)cc2)no1 | 1700 | > 50000 | > 10000 |  |
| COc1ccc(-c2nc([C@H](CCCCNS(N)(=O)=O)NC(=O)OCc3ccccc3)cs2)cc1 | 480 |  | 500 |  |
| COc1ccc2[nH]c(C)c(CC(=O)N[C@@H](CCCCNS(N)(=O)=O)C(=O)Nc3nc(-c4ccccc4)cs3)c2c1 | 1200 | 590 | 64 |  |
| Cn1nc([C@H](CCCCNS(N)(=O)=O)NC(=O)OCc2ccccc2)nc1-c1ccccc1 | 2000 | > 50000 | 4300 |  |

Continued by falling IC50 [1], values first:

| IC50 [1] [nM] | IC50 (Histone deacetylase [2]) [nM] | IC50 (Histone deacetylase 1) [nM] | Structure (SMILES) | other results |
| --- | --- | --- | --- | --- |
| 410 | 2200 | 290 | NS(=O)(=O)NCCCC[C@H](NC(=O)OCc1ccccc1)c1c[nH]c(-c2ccccc2)n1 |  |
| 400 | 5800 | 790 | NS(=O)(=O)NCCCC[C@H](NC(=O)OCc1ccccc1)c1csc(-c2ccccc2)n1 | Ratio IC50 (Homo sapiens): 2 |
| 370 | 29000 | 350 | NS(=O)(=O)NCCCC[C@H](NC(=O)NCc1ccc(F)cc1)C(=O)Nc1nc(-c2ccccc2)cs1 |  |
| 320 | 6400 | 2400 | NS(=O)(=O)NCCCC[C@H](NC(=O)OCc1ccccc1)c1n[nH]c(-c2ccccc2)n1 |  |
| 280 | 3600 | 350 | NS(=O)(=O)NCCCC[C@H](NC(=O)OCc1cccc(Cl)c1)C(=O)Nc1nc(-c2ccccc2)cs1 |  |
| 250 | 4900 | 150 | NS(=O)(=O)NCCCC[C@H](NC(=O)OCc1ccccc1)C(=O)Nc1nc(-c2ccc(Cl)cc2)cs1 |  |
| 200 | 530 | 120 | COc1ccc(-c2csc(NC(=O)[C@H](CCCCNS(N)(=O)=O)NC(=O)OCc3ccccc3)n2)cc1 |  |
| 200 | 17000 | 2500 | CCOC(=O)N[C@@H](CCCCNS(N)(=O)=O)C(=O)Nc1nc(-c2ccccc2)cs1 |  |
| 190 | 19000 | 4500 | NS(=O)(=O)NCCCC[C@H](NC(=O)OCc1ccccc1)C(=O)Nc1nc2ccccc2s1 |  |
| 150 | 6100 | 700 | NS(=O)(=O)NCCCC[C@H](NC(=O)Cc1ccccc1)C(=O)Nc1nc(-c2ccccc2)cs1 |  |
| 100 | 9500 | 2900 | NS(=O)(=O)NCCCC[C@H](NC(=O)OCc1ccccc1)c1nc2ccccc2[nH]1 |  |
